Publication PMC3177973 (Biochemistry, 2011)

How the values were obtained:
α-synuclein [1] = target: T1, α-synuclein (Homo sapiens, UniProt P37840); conditions: similar effect as WW2; cited from earlier work
α-synuclein [2] = target: T1, α-synuclein; experiment: TEM imaging of α-syn aggregation assays; type: biochemical; conditions: 2 molar equivalents; images after 16–24 hrs; AA = amorphous aggregates
Outline: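 Full-length 140-residue α-syn was expressed in E. coli BL21(DE3) and purified by anion exchange. It was used at 100 μM in 20 mM Tris-HCl pH 7.5, at 37 °C with vigorous stirring, with or without peptide. HFIP was added to 1.5 vol-% to start aggregation. After 16–24 h, a freshly agitated 5 μL aliquot was adsorbed on formvar/carbon-coated copper grids, negatively stained with 2% uranyl acetate and imaged by TEM.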

α-synuclein [3] = target: T1, α-synuclein; experiment: α-syn aggregation assay, CD spectroscopy; type: biochemical; conditions: 2 molar equivalents; for β CD signal, % β, α-syn assay: at 16 h (no time printed for MrH3b); for Effect on course, onset or lag time of α-syn aggregation (in words): monitored by CD and ThT
Outline: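 Recombinant full-length α-syn was expressed in E. coli BL21(DE3) and used at 100 μM in 20 mM Tris-HCl pH 7.5. Aggregation was started by HFIP addition (1.5 vol-% final) under continuous stirring at 37 °C, with or without inhibitor peptide and without ThT. Every 2–4 h, a 5 μL aliquot was diluted into 195 μL of 1.5% HFIP buffer (2.5 μM α-syn). Spectra were recorded in 0.1 cm cells to follow the random coil-to-β transition, corrected for inhibitor contribution.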

Row | Fibril Morphology (TEM), α-syn (α-synuclein [2]) | Time by which β CD signal appears, α-syn assay (α-synuclein [3]) | β CD signal, % β, α-syn assay (α-synuclein [3]) | β CD signal, α-syn assay (in words) (α-synuclein [3]; 100 μM α-syn, 1.5 vol-% HFIP) | Compound | Excess of inhibitor required for non-amyloid α-syn aggregates (α-synuclein [1]) | Effect on course, onset or lag time of α-syn aggregation (in words) (α-synuclein [3])
1 |  |  |  |  | O=C(O[C@@H]1Cc2c(O)cc(O)cc2O[C@@H]1c1cc(O)c(O)c(O)c1)c1cc(O)c(O)c(O)c1 [EGCG, (−)-epigallocatechin-3-gallate] | 5 fold excess | 
2 | Normal | β signal within 6 h, 100% 16 h hours | 100% |  | Ac-KIVTSAK [ssMrH] |  | no effects on the course of α-syn aggregation
3 | Normal + AA |  | 80% | Helical at 4–6 hours 80 % β at 16 h | KKLTVWI [ssW] |  | delays aggregation (as monitored by CD)
